SIAE primary – human SIAE inhibitors, primary screen, biochemical, fluorescence polarization, FP-Rh probe, 1536-well HTS; Sialate O-acetylesterase (Homo sapiens), Q9HAT2; SIAE FP-Rh probe binding; inhibition, % at 9.66 µM; actives 0.69% (n = 370,000);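 active means inhibition above a cutoff: mean of compounds within the control limits plus 3 SD of those, cut at about 17% in these data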;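 further: 0% = plate median of compound wells and 100% = probe without SIAE protein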
Target sequence (Q9HAT2 whole entry, looked up): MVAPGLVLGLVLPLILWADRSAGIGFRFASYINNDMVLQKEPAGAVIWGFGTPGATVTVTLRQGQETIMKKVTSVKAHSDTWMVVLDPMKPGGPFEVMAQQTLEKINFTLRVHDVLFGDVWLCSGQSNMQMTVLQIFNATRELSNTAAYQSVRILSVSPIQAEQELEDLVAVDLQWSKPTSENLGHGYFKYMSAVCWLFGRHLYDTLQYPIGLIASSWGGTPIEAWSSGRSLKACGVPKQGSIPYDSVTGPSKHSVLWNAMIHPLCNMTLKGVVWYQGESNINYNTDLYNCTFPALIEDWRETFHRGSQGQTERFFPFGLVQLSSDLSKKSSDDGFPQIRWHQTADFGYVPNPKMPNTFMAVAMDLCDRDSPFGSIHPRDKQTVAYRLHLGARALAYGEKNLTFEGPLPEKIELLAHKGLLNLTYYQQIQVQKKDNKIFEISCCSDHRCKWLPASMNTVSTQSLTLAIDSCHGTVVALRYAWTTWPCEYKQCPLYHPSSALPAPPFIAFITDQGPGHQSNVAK
HTRA1 inhibitor – HTRA1 serine protease inhibitors, primary screen, biochemical, fluorescence polarization, HTS; Q92743; recombinant HTRA1, FP-rhodamine activity-based probe; inhibition, % at 5.96 µM; actives 0.5% (n = 340,000); AID 504803, 2011; in the data active means inhibition above about 36%;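 further: 0% = enzyme with DMSO and 100% = wells lacking enzyme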
ABHD4 inh – ABHD4 inhibitors, primary screen, biochemical, fluorescence polarization, mouse. purified mABHD4, FP-Rh probe fluorescence polarization. (Lyso)-N-acylphosphatidylethanolamine lipase (Mus musculus), Q8VD66. actives 0.54% (n = 370,000). inhibition, % at 8.92 µM;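 active means inhibition exceeding the mean over every tested compound plus 3 SD, cut at about 30% in these data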;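 further: 0% = plate median of compound wells and 100% = S159A mutant with DMSO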
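assay system = mABHD4 protein | compound dosing = single nominal dose of 8.92 µM, 0.89% DMSO final | read-out basis = percent inhibition of probe binding, normalized to plate controls | schedule = Enzyme–compound pre-incubation 45 min, then probe 60 min, both 25 °C | detection = fluorescence polarization, excitation 525 nm, emission 598 nm, BODIPY TMR filters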
PRMT1 inh – PRMT1 methyltransferase inhibitors, primary screen, biochemical, fluorescence polarization. Protein arginine N-methyltransferase 1 (Homo sapiens), Q99873. recombinant PRMT1, activity-based probe fluorescence polarization. inhibition, % at 2.79 µM. actives 1.3% (n = 370,000);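 active means inhibition above about 21% made by adding two undisclosed values, limit read from the data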
TCR CD3 inh – inhibitors of human TCR-CD3 interaction, primary screen, biochemical, fluorescence, TAMRA-labeled TCR probe. actives 0.37% (n = 360,000). inhibition, % at 9.4 µM; in the data active means inhibition above about 19%;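 further: recombinant mutant TCR 2C K166C tagged with TAMRA read by polarization; 0% = receptor in buffer alone and 100% = receptor with positive control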
PRMT1 inh conf – PRMT1 methyltransferase inhibitors, confirmation, biochemical, fluorescence polarization, triplicate | shares compounds with PRMT1 inh | recombinant His-PRMT1, activity-based probe fluorescence polarization | inhibition, % at 2.79 µM | actives 42% (n = 3,300);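 active means mean inhibition across replicates above the hit cutoff derived for the earlier primary screen, cut at about 22% in these data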
An asterisk follows results filed as active; x = not tested or not shown. Hits are enriched below; roughly 2.5% of the tested compounds scored in any of these assays.

SMILES	SIAE primary	HTRA1 inhibitor	ABHD4 inh	PRMT1 inh	TCR CD3 inh	PRMT1 inh conf
C=CCN(CC#CC(=C)C)Cc1ccccc1	-3	x	1	3	x	x
Cc1nnc(SCC2=C(C(=O)O)N3C(=O)C(NC(=O)COc4ccc(F)cc4)C3SC2)s1 (centres undefined)	0	2	8	31*	12	23*
O=C(COc1ccc(S(=O)(=O)N2CCCCC2)cc1Cl)N1CCCC1	1	-1	7	3	-6	x
C=CC1=C(C(=O)O)N2C(=O)C(NC(=O)Cc3ccccc3)C2SC1 (centres undefined)	1	-9	2	17	0	x
O=C(CSc1ncccn1)c1ccccc1Br	2	-1	-2	57*	-1	38*
CN(C)CCN(C)Cc1c2ccccc2c(CN(C)CCN(C)C)c2ccccc12	1	-3	0	31*	-1	8
N#CC1=C(N)OC2=C(CC/C2=C\c2ccccc2)C1c1ccccc1 (centres undefined)	6	-21	0	27*	-8	48*
COC(=O)CC[C@H](/C=C/C(=O)OC(C)(C)C)Sc1ccc(C(C)(C)C)cc1	-3	x	-5	0	x	x
COc1ccc(C(=O)NCC23C=CC(O2)C2C(=O)N(Cc4ccccc4)C(=O)C23)cc1 (centres undefined)	3	3	0	54*	0	7
C=Cn1c(C(=O)O)ccc1-c1ccc(CC)cc1	4	5	-4	0	3	x
CN1CCN(C(=S)c2ccc([N+](=O)[O-])cc2)CC1	2	-3	-1	36*	1	45*
CCOC(=O)C1=C(C)N=c2sc(=Cc3ccc(OCC(=O)O)cc3)c(=O)n2C1c1ccc(SC)cc1 (centres undefined)	-54	x	-55	30*	6	2
Cc1ccccc1Cn1cc(COC(=O)NCCc2ccccc2)nn1	-3	x	5	-2	x	x
COc1ccc(/C=N/NC(=O)c2ccncc2)cc1[N+](=O)[O-]	-6	2	3	2	-2	x
O=C1C=C(C2CCCCC2)C(=O)c2ccccc21	5	2	10	31*	2	4
CC(=O)c1ccc(OC(=O)CCc2nc3ccccc3s2)cc1	7	x	2	75*	-1	27*
Cc1cc2nc(NCCCO)n(CC(=O)c3cc(C(C)(C)C)c(O)c(C(C)(C)C)c3)c2cc1C	9	-26	13	3	-1	x
OCCn1c(CSc2nnc(-c3ccco3)n2-c2ccccc2)nc2ccc(Cl)cc21	1	-8	-16	39*	-1	34*
O=C1N(c2ccccc2)CC2CC(c3ccccc3)N3CCCC123 (centres undefined)	-1	x	5	3	x	x
CCN1CC=C2C(C#N)=C(N)C(C#N)(C#N)C(CCc3ccccc3)C2C1 (centres undefined)	15	28	34*	49*	10	25*
COc1cccc(N2C(=O)CC(N3CCC(c4nc5ccccc5[nH]4)CC3)C2=O)c1 (centres undefined)	1	-2	-8	60*	5	0
O=C(CSc1n[nH]c(-c2cccnc2)n1)Nc1cccc(Cl)c1	-8	-13	-3	2	-3	x
O=[N+]([O-])c1ccccc1S(=O)(=O)Nc1ccc(S(=O)(=O)Nc2nccs2)cc1	1	-2	1	2	2	x
CCOC(=O)[C@]12CCCCC/C=C\1N(CCc1ccc(Cl)cc1)C(=O)[C@H]2CC(=O)NCCC(C)C	-1	x	0	3	x	x
CCOc1cc(CNn2cn[nH]c2=S)cc(Cl)c1OCc1ccccc1F	4	-7	-18	32*	-5	5

High-throughput results as filed in PubChem BioAssay.
